Shown are actives, neighbours in structure and some others; about 1.8% of the full set was active somewhere.
LANA-H2B inh: blockers of LANA interaction with H2A/H2B – biochemical, FP readout, HTS, primary screen; Protein LANA1 (Human herpesvirus 8 type P (isolate GK18)), Q9QR71; cell-free LANA-H2A/H2B peptide, fluorescence polarization; inhibition, % (concentration not given with the values); 320,000 compounds, 0.6% hits; in the data active = inhibition mostly above about 10%, no sharp cut-off; inactive = mostly below about 6.7%
Target sequence (Q9QR71 whole entry, looked up): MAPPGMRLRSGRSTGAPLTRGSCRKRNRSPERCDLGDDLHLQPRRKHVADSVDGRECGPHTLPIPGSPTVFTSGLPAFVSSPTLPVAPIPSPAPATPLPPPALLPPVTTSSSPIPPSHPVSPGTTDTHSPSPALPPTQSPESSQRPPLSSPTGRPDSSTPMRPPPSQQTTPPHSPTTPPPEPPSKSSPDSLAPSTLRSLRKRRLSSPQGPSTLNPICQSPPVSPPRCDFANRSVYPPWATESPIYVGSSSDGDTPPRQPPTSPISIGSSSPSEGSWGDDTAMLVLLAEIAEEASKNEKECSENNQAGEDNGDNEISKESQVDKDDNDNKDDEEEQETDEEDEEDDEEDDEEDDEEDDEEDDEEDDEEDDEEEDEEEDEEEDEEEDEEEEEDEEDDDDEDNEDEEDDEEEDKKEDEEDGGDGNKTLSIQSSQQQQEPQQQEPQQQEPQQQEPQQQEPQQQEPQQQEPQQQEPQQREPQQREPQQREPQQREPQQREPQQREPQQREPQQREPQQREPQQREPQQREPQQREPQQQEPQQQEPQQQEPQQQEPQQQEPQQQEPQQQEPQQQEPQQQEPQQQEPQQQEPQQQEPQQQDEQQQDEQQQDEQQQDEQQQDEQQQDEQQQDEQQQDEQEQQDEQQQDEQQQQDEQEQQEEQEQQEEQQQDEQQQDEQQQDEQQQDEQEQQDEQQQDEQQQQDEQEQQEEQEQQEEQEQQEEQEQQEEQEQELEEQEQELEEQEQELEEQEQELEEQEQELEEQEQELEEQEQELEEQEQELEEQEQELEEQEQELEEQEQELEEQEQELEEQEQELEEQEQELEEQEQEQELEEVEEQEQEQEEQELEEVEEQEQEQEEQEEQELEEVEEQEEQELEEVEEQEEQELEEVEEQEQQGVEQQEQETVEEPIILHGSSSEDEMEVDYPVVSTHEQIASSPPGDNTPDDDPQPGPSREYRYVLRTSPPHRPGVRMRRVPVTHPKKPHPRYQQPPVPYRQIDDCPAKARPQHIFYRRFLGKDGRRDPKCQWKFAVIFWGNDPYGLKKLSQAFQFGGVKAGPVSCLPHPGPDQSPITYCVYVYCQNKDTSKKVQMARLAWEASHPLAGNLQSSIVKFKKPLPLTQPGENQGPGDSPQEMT
ATG4B inh: ATG4B protease inhibitors, primary screen, biochemical, fluorescence, uHTS | ATG4B cleavage of LC3-PLA2, NBD-HPC fluorescence, 1 h | inhibition, % at 8.33 µM | 340,000 compounds, 0.51% hits; in the data active = inhibition above about 40%
AI-2 QS modul: Vibrio harveyi AI-2 quorum sensing modulators, primary screen, JMH597 strain, luminescence/OD600 ratio; Vibrio harveyi JMH597 AI-2 luminescence/OD600 ratio, 9 h; hits give low values; strain lacks LuxN and CqsS sensors; 0 = neutral-control median; AID 2094, 2009; 300,000 compounds, 0.4% hits; activity change, % at 7.5 µM; in the data active = activity change below about -75%, passing the limit was not always enough;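 note: luminescence divided by OD600 gain over 9 h not by final OD600 alone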
HDAC3 inhib: HDAC3 deacetylase inhibitors, primary screen, biochemical, fluorescence, cell-free homogeneous. Histone deacetylase 3 (Homo sapiens), O15379. recombinant HDAC3, fluorogenic peptide/trypsin coupled. inhibition, % at 8.3 µM. 320,000 compounds, 0.15% hits. AID 2718, 2010; in the data active = inhibition above about 26%, passing the limit was not always enough
Bfl-1 A1 inh: caspase 3/7 activation in MEF A1-2A-BIM cells, primary screen, A1 inhibitor project, cell-based, luminescence, HTS | Caspase-Glo 3/7 luminescence, 3 h; percent of clofoctol response, vehicle zero | caspase activation, % (test concentration not listed) | AID 2462, 2010 | 330,000 compounds, 0.066% hits;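 active = over half of replicate activation scores above 10%, or exactly half above 10 with the replicate mean above 10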
HKDC1 inh: HKDC1 hexokinase inhibitors, primary screen, biochemical, fluorescence, uHTS | Q2TB90 | recombinant HKDC1, G6PDH/diaphorase resazurin coupled fluorescence | inhibition, % at 20 µM | 340,000 compounds, 0.16% hits | AID 493160, 2011;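 active = inhibition above about 35% when tested at 20 µM, limit read from the data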
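Assay system – recombinant HKDC1 (HK5) hexokinase enzyme, produced in-house · Input – HKDC1 at 5 µg/mL · Reagent – glucose plus 1 mM ATP as hexokinase substrates · Timing – 90 min reaction incubation at room temperature, dark · Measured by – G6PDH/diaphorase-coupled fluorescence, 1 mM NADP, 100 µM resazurin, 525/613 nm · Benchmarks – DMSO-enzyme wells negative, buffer-substituted wells positive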
ATG4B confirm: ATG4B protease inhibitors, retest, confirmation, biochemical, fluorescence, single concentration. 320 compounds, 92% hits. ATG4B protease fluorescent substrate cleavage assay. shares compounds with ATG4B inh. inhibition, % at 8.33 µM; in the data active = inhibition above about 39%
PLA2 ctr: PLA2 enzyme inhibition, counter-screen for ATG4B inhibitor project, biochemical, single concentration, uHTS hits; 1,600 compounds, 66% hits; inhibition, % at 8.33 µM; AID 588402, 2011; purified PLA2, NBD-C6-HPC fluorescence, 45 min; shares compounds with ATG4B inh; in the data active = inhibition above about 50%
Hits are given with their value.

What do the screens show for `COCCC(=O)Nc1ccc2c(c1)CN(C(=O)c1ccc(CSC)o1)CC2`?
LANA-H2B inh: inactive; ATG4B inh: inactive; AI-2 QS modul: inactive; HDAC3 inhib: inactive; Bfl-1 A1 inh: inactive; HKDC1 inh: inactive

Results for CCCCOc1ccc(-c2cc(C(=O)NNC(=S)NCC)c3ccccc3n2)cc1 ?
LANA-H2B inh: inactive; ATG4B inh: 47; AI-2 QS modul: inactive; HDAC3 inhib: inactive; Bfl-1 A1 inh: inactive; HKDC1 inh: inactive; PLA2 ctr: 58

How did O=C(c1nn(Cc2ccccc2)c(=O)c2ccccc12)N1CCN(C/C=C/c2ccccc2)CC1 do in these assays?
LANA-H2B inh: inactive; ATG4B inh: 49; AI-2 QS modul: inactive; HDAC3 inhib: inactive; Bfl-1 A1 inh: inactive; HKDC1 inh: inactive; PLA2 ctr: 55

Results for CC(=O)c1ccc(C(=O)N2CCCC(Nc3ccc(C(C)C)cc3)C2)s1 (stereo not given) ?
LANA-H2B inh: inactive; ATG4B inh: 49; AI-2 QS modul: inactive; HDAC3 inhib: inactive; Bfl-1 A1 inh: inactive; HKDC1 inh: inactive; PLA2 ctr: 56

Results for O=S(=O)(Nc1nc2ccccc2nc1N1CCN(c2ccccc2F)CC1)c1ccc(Cl)cc1 ?
LANA-H2B inh: inactive; ATG4B inh: 71; AI-2 QS modul: inactive; HDAC3 inhib: inactive; Bfl-1 A1 inh: inactive; HKDC1 inh: inactive; PLA2 ctr: 68

What do the screens show for `COc1cccc(C(=O)Oc2ccc(/C=N/Nc3ccc(C(=O)O)cc3)cc2OC)c1`?
LANA-H2B inh: inactive; ATG4B inh: inactive; AI-2 QS modul: inactive; HDAC3 inhib: inactive; Bfl-1 A1 inh: inactive; HKDC1 inh: inactive

How did COc1ccc(C)cc1NC(=O)COC(=O)c1ccc([N+](=O)[O-])o1 do in these assays?
LANA-H2B inh: inactive; ATG4B inh: inactive; AI-2 QS modul: inactive; HDAC3 inhib: inactive; Bfl-1 A1 inh: inactive; HKDC1 inh: inactive

Results for O=C(CN1C(=O)NC2(CCCC2)C1=O)N1CCCSC1=Nc1ccccc1 ?
ATG4B inh: inactive; HKDC1 inh: inactive

How did O=C(/C=C1\NC2(CCCC2)Cc2ccccc21)C(=O)N/N=C/c1ccc(O)c(O)c1 do in these assays?
LANA-H2B inh: inactive; ATG4B inh: 61; AI-2 QS modul: inactive; HDAC3 inhib: inactive; Bfl-1 A1 inh: inactive; HKDC1 inh: inactive; PLA2 ctr: 68

Results for O=C(N[C@H](Cc1ccc(Cl)cc1)C(=O)O)OCC1c2ccccc2-c2ccccc21 ?
LANA-H2B inh: inactive; ATG4B inh: 78; AI-2 QS modul: inactive; HDAC3 inhib: inactive; Bfl-1 A1 inh: inactive; HKDC1 inh: inactive; PLA2 ctr: 86

Results for CC(OC(=O)c1ccc(-n2cnnn2)cc1)C(=O)N(C)c1ccccc1 (stereo not given) ?
ATG4B inh: inactive; HKDC1 inh: inactive

Results for CCOc1ncccc1C(=O)OC(C)C(=O)Nc1ccc(N2CCOCC2)cc1 (stereo not given) ?
LANA-H2B inh: inactive; ATG4B inh: inactive; HDAC3 inhib: inactive; Bfl-1 A1 inh: inactive; HKDC1 inh: inactive

What do the screens show for `CC(=O)Nc1cc(C(=O)N2CCc3ccccc3C2)ccc1Sc1ccc(C)cc1`?
LANA-H2B inh: inactive; ATG4B inh: 46; AI-2 QS modul: inactive; HDAC3 inhib: inactive; Bfl-1 A1 inh: inactive; HKDC1 inh: inactive; PLA2 ctr: 53

How did COCCn1c(-c2ccc(-c3ccccc3Cl)o2)nc2c1c(=O)[nH]c(=O)n2CC(C)C do in these assays?
LANA-H2B inh: inactive; ATG4B inh: inactive; AI-2 QS modul: inactive; HDAC3 inhib: inactive; Bfl-1 A1 inh: inactive; HKDC1 inh: inactive

Results for Cn1c(=O)c2c(nc(N3CCOCC3)n2CCSc2ncccn2)n(C)c1=O ?
LANA-H2B inh: inactive; ATG4B inh: inactive; AI-2 QS modul: inactive; HDAC3 inhib: inactive; Bfl-1 A1 inh: inactive; HKDC1 inh: inactive

Results for CCc1ccccc1OCC(=O)Nc1ccc(F)c(S(=O)(=O)N2CCOCC2)c1 ?
ATG4B inh: inactive; HKDC1 inh: inactive

How did Cc1c(Cl)cccc1NC(=S)NCc1ccccc1 do in these assays?
LANA-H2B inh: inactive; ATG4B inh: 54; AI-2 QS modul: inactive; HDAC3 inhib: inactive; Bfl-1 A1 inh: inactive; HKDC1 inh: inactive; PLA2 ctr: 70

How did CC1(C)CC(=O)C(C(O)c2cccc([N+](=O)[O-])c2)C(C)(C)N1 (stereo not given) do in these assays?
LANA-H2B inh: inactive; ATG4B inh: inactive; AI-2 QS modul: inactive; HDAC3 inhib: inactive; Bfl-1 A1 inh: inactive; HKDC1 inh: inactive

What do the screens show for `O=C(Nc1nc(-c2ccccc2)cs1)NC1CCCCC1`?
LANA-H2B inh: inactive; ATG4B inh: 58; AI-2 QS modul: inactive; HDAC3 inhib: inactive; Bfl-1 A1 inh: inactive; HKDC1 inh: inactive; PLA2 ctr: 66

What do the screens show for `COc1ccc(C(=O)CSc2n[nH]c(-c3ccco3)n2)cc1`?
LANA-H2B inh: inactive; ATG4B inh: inactive; AI-2 QS modul: inactive; HDAC3 inhib: inactive; HKDC1 inh: inactive

How did Cc1ccc(CNS(=O)(=O)c2ccc(C(C)(C)C)cc2)n1C do in these assays?
LANA-H2B inh: inactive; ATG4B inh: 86; AI-2 QS modul: inactive; HDAC3 inhib: inactive; Bfl-1 A1 inh: inactive; HKDC1 inh: inactive; PLA2 ctr: 89

How did CCc1[nH]nc(C(=O)N2CCCC(Nc3cccc(F)c3)C2)c1C (stereo not given) do in these assays?
LANA-H2B inh: inactive; ATG4B inh: inactive; AI-2 QS modul: inactive; HDAC3 inhib: inactive; Bfl-1 A1 inh: inactive; HKDC1 inh: inactive

Results for Cn1cccc1/C=C1\CCC/C(=C\c2cccn2C)C1=O ?
LANA-H2B inh: inactive; ATG4B inh: 45; AI-2 QS modul: inactive; HDAC3 inhib: inactive; Bfl-1 A1 inh: inactive; HKDC1 inh: inactive; PLA2 ctr: 59

What do the screens show for `O=[N+]([O-])c1ccccc1C=NN1CCCCCC1`?
ATG4B inh: inactive; HKDC1 inh: inactive

Source: PubChem BioAssay (several laboratories)
